This note sets out measurements from ChEMBL document CHEMBL3804769, “Antibacterial Diamines Targeting Bacterial Membranes” (J Med Chem, 2016).

Values after ≈ are worked out from the molar mass of the structure shown. Active and inactive are the calls of the source. No cut-off for these calls is given here.

Series [1] deals with Pseudomonas aeruginosa. Kind of series: Antibacterial activity against Pseudomonas aeruginosa PAO1 ATCC 47085 incubated overnight by microbroth dilution method. Format: functional. The method, boiled down:
(§1)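 Bacteria grown in LB medium. CLSI microbroth dilution in 96-well plates, overnight at 37 °C without shaking. MIC99 taken as the lowest concentration giving complete growth inhibition. Three independent determinations, reported as mean ± SD.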
A general note: Broth dilution looks for growth in wells or tubes with falling amounts of substance.

The test system of series [2] is Escherichia coli. Kind of series: Antibacterial activity against Escherichia coli ANS1 incubated overnight by microbroth dilution method. Format: functional. The method, boiled down:
as §1

Series [3] concerns Staphylococcus aureus. Kind of series: Antibacterial activity against Staphylococcus aureus RN4220 ATCC 35556 incubated overnight by microbroth dilution method. Type of series: functional. The method, boiled down: as §1
Series [4] has as its system Pseudomonas aeruginosa. Kind of series: Antibiofilm activity against Pseudomonas aeruginosa PAO1 ATCC 47085 after 24 hrs by crystal violet staining-based spectrophotometry. Type of series: functional, organism-based. The method, boiled down:
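PAO1 grown 2 h in LB at 37 °C with shaking, then diluted 1:1000 in 10% LB-PBS to 3 × 10⁵ CFU/mL. Inoculum mixed with serially diluted compound under pegged lids and incubated 24 h at 37 °C static. Peg biofilms washed, stained 15 min with 0.1% crystal violet, and dye eluted in 95% ethanol and read at 600 nm.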

The test system of series [5] is Pseudomonas aeruginosa. The experiment in a line: Bactericidal activity against Pseudomonas aeruginosa PAO1 ATCC 47085 assessed as reduction in bacterial burden. Format: functional, organism-based. The method, boiled down:
(§2)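 Overnight LB cultures of RN4220 or PAO1 washed and resuspended in PBS, then diluted 100-fold into LB (exponential phase) or 1% PBS (stationary phase). Compound added at 4× MIC99, and cultures shaken at 200 rpm at 37 °C. Viable counts taken by dilution plating on LB agar at 0, 2, 4 and 6 h.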

Series [6] has as its system Staphylococcus aureus. Kind of series: Bactericidal activity against Staphylococcus aureus RN4220 ATCC 35556 assessed as reduction in bacterial burden. Type of series: functional, organism-based. The method, boiled down:
as §2

Series [7] relates to Staphylococcus aureus. The experiment in a line: Bactericidal activity against Staphylococcus aureus RN4220 ATCC 35556 in stationary-phase assessed as reduction in bacterial burden at 4 times MIC99 after 2 to 6 hrs by time-kill assay. Type of series: functional, organism-based. The method, boiled down: (§3)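 Overnight cultures washed and resuspended in PBS, then diluted 100-fold into LB (exponential-phase model) or into 1% PBS (stationary-phase model). Test agent added at 4× MIC99. Incubated at 37 °C with shaking at 200 rpm. CFU counted on LB agar at 0, 2, 4 and 6 h.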

In series [8] the test system is Pseudomonas aeruginosa. Kind of series: Bactericidal activity against Pseudomonas aeruginosa PAO1 ATCC 47085 in exponential-phase assessed as reduction in bacterial burden at 4 times MIC99 upto 6 hrs by time-kill assay. Type of series: functional. The method, boiled down: as §3
Series [9] concerns Staphylococcus aureus. Kind of series: Bactericidal activity against Staphylococcus aureus RN4220 ATCC 35556 in stationary-phase assessed as reduction in bacterial burden at 4 times MIC99 after 4 hrs by time-kill assay. Format: functional. The method, boiled down:
as §2

In series [10] the test system is Staphylococcus aureus. Kind of series: Bactericidal activity against Staphylococcus aureus RN4220 ATCC 35556 in exponential-phase assessed as reduction in bacterial burden at 4 times MIC99 after 2 to 6 hrs by time-kill assay. Type of series: functional, organism-based. The method, boiled down: as §3
Series [11] relates to Pseudomonas aeruginosa. Kind of series: Bactericidal activity against Pseudomonas aeruginosa PAO1 ATCC 47085 in stationary-phase assessed as reduction in bacterial burden at 4 times MIC99 after 4 hrs by time-kill assay. Type of series: functional, organism-based. The method, boiled down:
as §3

The test system of series [12] is Caenorhabditis elegans. The experiment in a line: Toxicity in juvenile L1 stage of Caenorhabditis elegans N2 assessed as nematode death at 64 ug/ml incubated for 96 hrs measured every 12 hrs. Type of series: organism-based. As to conditions: in vivo. The method, boiled down:
(§4)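 C. elegans N2 kept on NGM agar at 22 °C. Compound mixed into molten NGM agar at 64 μg/mL. L4 adults, L1 juveniles and synchronized eggs transferred onto test plates and held at 22 °C for 96 h. Death, development and egg production checked every 12 h.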

Series [13] deals with Caenorhabditis elegans. Kind of series: Toxicity in Caenorhabditis elegans N2 assessed as effect on viable eggs production treated at high concentration. Type of series: organism-based. As to conditions: in vivo. The method, boiled down:
as §4

Series [14] concerns Pseudomonas aeruginosa. The experiment in a line: Antibiofilm activity against Pseudomonas aeruginosa PAO1 ATCC 47085 at < 1024 ug/ml after 24 hrs by crystal violet staining-based spectrophotometry. Format: functional, organism-based. The method, boiled down: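 PAO1 grown 2 h in LB at 37 °C with shaking, then diluted 1:1000 in 10% LB-PBS to 3 × 10⁵ CFU/mL and mixed with serially diluted compound. Biofilms grown on peg lids 24 h at 37 °C, static. Pegs washed, stained with 0.1% crystal violet for 15 min, dye eluted in 95% ethanol and read at 600 nm. Control was 10% LB-PBS.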

Series [15] has as its system Pseudomonas aeruginosa. Kind of series: Antibacterial activity against Pseudomonas aeruginosa PAO1 ATCC 47085 assessed as increase in outer membrane permeability at 4 times MIC99 by fluorescent probe 1-N-phenylnaphthylamine based fluorescence assay. Type of series: functional, organism-based. The method, boiled down:
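P. aeruginosa PAO1 from a culture at OD600 ~0.5, washed and resuspended in 5 mM HEPES pH 7.2. NPN added to 10 μM final and sodium azide to 10 mM final, then 30 min at room temperature in darkness. Compound added at 4× or 1× MIC99 and NPN fluorescence recorded continuously (ex 350/em 420 nm). Gentamicin at 4× MIC99 as positive control. Three independent experiments.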

As a reminder, the MIC99 is the lowest concentration that inhibits either 99% of growth or 99% of the strains tested, depending on the study. `S=C(NCCCNCCCCNCCCNC(=S)NC(c1ccccc1)c1ccccc1)NC(c1ccccc1)c1ccccc1`: the MIC99 in series [1] stood at 10.4 µg/mL (≈ 15.9 µM); in [2] it was 6.2 µg/mL (≈ 9.49 µM); in series [3], 3.8 µg/mL (≈ 5.82 µM).
On the same counts, the results for `O=C(NCCCCCCCCCCCNC(=O)NCCC(c1ccccc1)c1ccccc1)NCCC(c1ccccc1)c1ccccc1` are greater than 256 µg/mL, greater than 256 µg/mL and greater than 256 µg/mL.
`CN(C)[C@@H]1C(O)=C(C(N)=O)C(=O)[C@@]2(O)C(O)=C3C(=O)c4c(O)cccc4[C@@](C)(O)[C@H]3C[C@@H]12`: in series [4], the result was Active.
COLISTIN: the outcome in series [5] and in series [6] was Active. Also, the MIC99 in series [1] was less than 0.125 µg/mL; in series [3], greater than 16 µg/mL.
As for `Cl.Cl.O=C(NCCCNCCCCCNCCCNC(=O)NCC(c1ccccc1)c1ccccc1)NCC(c1ccccc1)c1ccccc1`, the MIC99 in [1] came out at 26.7 µg/mL; in series [2] it was 4 µg/mL; in series [3], 18.7 µg/mL.
Consider `NCCCNCCCCNCCCN` [SPERMINE], for which the MIC99 in series [1], in [2] and in [3] was greater than 512 µg/mL throughout.
On to `O=[N+]([O-])c1ccc(O)c([N+](=O)[O-])c1`, for which the result in series [5] and in [6] was Active.
For `Cl.Cl.O=C(NCCCNCCCCCNCCCNC(=O)NC(c1ccccc1)c1ccccc1)NC(c1ccccc1)c1ccccc1`, the MIC99 in [1] was 13.3 µg/mL; in [2], 6 µg/mL; in series [3], 10.7 µg/mL.
Turning to `Cl.Cl.O=C(NCCCNCCCCCNCCCNC(=O)Nc1ccccc1)Nc1ccccc1`, the MIC99 in series [1], in series [2] and in series [3] was greater than 256 µg/mL in each case.
On to `Cl.Cl.O=C(NCCCNCCCCCNCCCNC(=O)NCCC(c1ccccc1)c1ccccc1)NCCC(c1ccccc1)c1ccccc1`, for which the MIC99 in [1] is 26.7 µg/mL; in [2], 6 µg/mL; in series [3], 13.3 µg/mL.
`CCn1cc(C(=O)O)c(=O)c2cc(F)c(N3CCNCC3)cc21` [NORFLOXACIN]: the result in series [7] was inactive. Also, the outcome in series [4] and in series [10] was Active. Further, the Activity in [8] is 4 deltalog10CFU/ml; in [9], 2 deltalog10CFU/ml. The figures for the MIC99 in series [1], in [2] and in [3] were 0.5 µg/mL (≈ 1.57 µM), 0.25 µg/mL (≈ 0.783 µM) and 0.5 µg/mL (≈ 1.57 µM), respectively.
As for `CC1(C)S[C@@H]2[C@H](NC(=O)[C@H](N)c3ccccc3)C(=O)N2[C@H]1C(=O)O` [AMPICILLIN], the outcome in [7], in series [11] and in series [8] was inactive. Further, the MIC99 in [1] worked out at 128 µg/mL (≈ 366 µM); in [3] it was 0.125 µg/mL (≈ 0.358 µM). In series [10], the outcome was Active.
In the case of `S=C(NCCCCCCCCCCCCNC(=S)NC(c1ccccc1)c1ccccc1)NC(c1ccccc1)c1ccccc1`, the MIC99 in [1], in [2] and in [3] was greater than 256 µg/mL throughout.
GENTAMICIN [listing 1 of 2 here]: the Activity entry in series [12] and in series [13] was “Toxic” throughout.
Take `Cl.Cl.S=C(NCCCNCCCCCNCCCNC(=S)NC(c1ccccc1)c1ccccc1)NC(c1ccccc1)c1ccccc1`: the MIC99 in series [1] was 13.3 µg/mL; in [2], 6 µg/mL; in series [3] it was 6.7 µg/mL.
Consider `NC[C@H]1O[C@H](O[C@H]2[C@H](O)[C@@H](O[C@H]3O[C@H](CO)[C@@H](O)[C@H](N)[C@H]3O)[C@H](N)C[C@@H]2N)[C@H](O)[C@@H](O)[C@@H]1O` [KANAMYCIN], for which the outcome in series [14], in series [7], in [11] and in series [8] was inactive. The MIC99 in series [1] came to 32 µg/mL (≈ 66 µM); in [2] it was 8 µg/mL (≈ 16.5 µM); in series [3], 8 µg/mL (≈ 16.5 µM). For the same molecule, the result in series [10] was Active.
In the case of `O=C(NCCCCCCCCCCCCNC(=O)NCC(c1ccccc1)c1ccccc1)NCC(c1ccccc1)c1ccccc1`, the MIC99 in [1], in series [2] and in series [3] was greater than 256 µg/mL each time.
On to `Cl.Cl.S=C(NCCCNCCCCCNCCCNC(=S)NCc1ccccc1)NCc1ccccc1`, for which the values for the MIC99 in series [1], in series [2] and in [3] were 256 µg/mL, 32 µg/mL and 32 µg/mL, respectively.
In the case of `O=C(NCCCCCCCCCCCCNC(=O)NC(c1ccccc1)c1ccccc1)NC(c1ccccc1)c1ccccc1`, the MIC99 in [1], in series [2] and in [3] was greater than 256 µg/mL each time.
As for `S=C(NCCCNCCCCNCCCNC(=S)NCCC(c1ccccc1)c1ccccc1)NCCC(c1ccccc1)c1ccccc1`, the MIC99 is 29.2 µg/mL (≈ 41.2 µM) in series [1], 10.4 µg/mL (≈ 14.7 µM) in series [2] and 4.9 µg/mL (≈ 6.91 µM) in series [3].
In the case of `O=C(NCCCNCCCCNCCCNC(=O)NCC(c1ccccc1)c1ccccc1)NCC(c1ccccc1)c1ccccc1`, the MIC99 in series [1] stood at 18.6 µg/mL (≈ 28.7 µM); in series [2] it was 4.4 µg/mL (≈ 6.78 µM); in series [3] it was 11.3 µg/mL (≈ 17.4 µM).
`O=c1[nH]cc(F)c(=O)[nH]1` [FLUOROURACIL]: the Activity entry in series [12] and in series [13] was “Toxic” in each case.
For GENTAMICIN [listing 2 of 2 here], the outcome in series [15] was Active.
Turning to `Cl.Cl.S=C(NCCCNCCCCCNCCCNC(=S)NCCC(c1ccccc1)c1ccccc1)NCCC(c1ccccc1)c1ccccc1`, the values for the MIC99 in series [1], in series [2] and in series [3] were 32 µg/mL, 10 µg/mL and 9.3 µg/mL, respectively.
With `Cl.Cl.O=C(NCCCNCCCCCNCCCNC(=O)NCc1ccccc1)NCc1ccccc1`, the MIC99 is 213 µg/mL in series [1], 64 µg/mL in [2] and 107 µg/mL in series [3].
With `NCCCCNCCCN` [SPERMIDINE], the MIC99 in [1], in [2] and in [3] was greater than 512 µg/mL throughout.
